Test [1] deals with T1, Cannabinoid receptor 2 (Homo sapiens, UniProt P34972). As to the kind of experiment: Displacement of [3H]CP-55940 from human recombinant CB2 receptor expressed in CHO cells. The format is cell-based. Background: In a radioligand displacement assay an active substance lowers the binding of a labelled ligand.
For test [2], the target named is T2, Cannabinoid receptor 1 (Homo sapiens, UniProt P21554). Nature of the test: Displacement of [3H]CP-55940 from human recombinant CB1 receptor expressed in CHO cells. Format: cell-based.
T2 sequence (P21554 whole entry): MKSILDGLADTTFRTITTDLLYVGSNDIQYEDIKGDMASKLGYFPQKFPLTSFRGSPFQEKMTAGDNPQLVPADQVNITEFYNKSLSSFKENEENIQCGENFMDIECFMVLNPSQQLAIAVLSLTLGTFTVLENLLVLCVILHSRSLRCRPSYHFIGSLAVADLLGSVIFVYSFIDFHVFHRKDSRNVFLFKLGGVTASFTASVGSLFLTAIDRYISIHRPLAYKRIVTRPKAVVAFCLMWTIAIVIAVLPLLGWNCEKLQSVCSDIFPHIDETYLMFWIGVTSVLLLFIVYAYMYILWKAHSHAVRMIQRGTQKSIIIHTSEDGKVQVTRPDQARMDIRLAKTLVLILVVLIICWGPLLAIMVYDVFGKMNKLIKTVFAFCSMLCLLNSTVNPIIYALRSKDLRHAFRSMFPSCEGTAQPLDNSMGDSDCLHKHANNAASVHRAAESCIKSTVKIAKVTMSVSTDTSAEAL
Test [3] deals with T2, Cannabinoid receptor 1. As to the kind of experiment: Agonist activity at human recombinant CB1 receptor expressed in CHO cells assessed as effect on CP-55940 induced PLA2 activation by [3H]arachidonic acid release assay. Format: functional, cell-based. To be noted: for Kb: read-out: pA2 (converted).
The target of test [4] is T1, Cannabinoid receptor 2. As to the kind of experiment: Inverse agonist activity at human recombinant CB2 receptor expressed in CHOK1 cells assessed as effect on forskolin-stimulated adenylate cyclase activity by cAMP accumulation assay. The format is functional, cell-based, CHO-K1. The gist of the method:
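CHO-K1 cells expressing human CB2, grown in serum-supplemented medium with glutamine, Hygromycin B and G418 at 37 °C, 5% CO2. Confluent cells loaded with [3H]adenine for 2 h, then 20 min in PBS with 1 mM IBMX and 3×10^-7 M forskolin ± compound (10^-10–10^-6 M). Stopped with TCA; [3H]cAMP/[3H]ATP separated on Dowex/alumina, scintillation counted, basal subtracted; […], two independent experiments in triplicate.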
A general note: Changes in cAMP serve as a functional read-out for many G protein-coupled receptors.

For test [5], the system named is Rattus norvegicus. As to the kind of experiment: Neuroprotective activity in Lewis rat assessed as reduction of experimental autoallergic encephalomyelitis-induced motor deficits at 20 mg/kg, po qd for 11 days. The format is functional, organism-based. On the set-up: dose 20 mg/kg. The method in brief: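 Male Lewis rats, 175–225 g, inoculated day 0 by subcutaneous hind-paw injection, under isoflurane, of a saline emulsion of complete Freund adjuvant, M. tuberculosis H37RA and guinea pig myelin basic protein. Oral dosing once daily from day one. Motor dysfunction scored daily on a 0–10 scale, with body weights; paralysis intensity analysed as AUC and average score.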

The Ki is a measure of affinity in units of concentration, obtained from inhibition or displacement. The EC50 is the concentration that produces a half-maximal response. As usually defined, the pA2 is the negative logarithm of the molar antagonist concentration that doubles the agonist concentration needed for the same response.

Active and inactive are the calls of the source. No cut-off for these calls is given here.

T1 sequence (P34972 whole entry): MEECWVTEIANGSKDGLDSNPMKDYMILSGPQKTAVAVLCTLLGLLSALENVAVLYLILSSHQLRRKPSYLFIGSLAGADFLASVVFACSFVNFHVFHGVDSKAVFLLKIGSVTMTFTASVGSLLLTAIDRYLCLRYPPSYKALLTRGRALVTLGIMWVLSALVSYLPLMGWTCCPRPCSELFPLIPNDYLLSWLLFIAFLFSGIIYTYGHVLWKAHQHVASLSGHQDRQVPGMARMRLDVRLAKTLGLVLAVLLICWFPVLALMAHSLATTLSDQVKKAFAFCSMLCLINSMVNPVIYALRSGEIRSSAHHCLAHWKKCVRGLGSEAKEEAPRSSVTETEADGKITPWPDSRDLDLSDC

In the case of `CCCCCC1=NN(C(=O)N[C@H]2CC3CC[C@]2(C)C3(C)C)CC1c1ccccc1` (single isomer, unassigned), the inhibition constant (Ki) in test [1] is 36 nM; in test [2], 46.8 nM. Besides, the concentration giving a half-maximal response (EC50) in test [3] was 158 nM.
Turning to `CCCCC1=NN(C(=O)NC(C)(C)c2ccccc2)C(C)(C)C1c1ccccc1` (stereo unspecified), the inhibition constant Ki in test [1] was found to be 11.9 nM; in test [2] it was 9 nM.
On to `CCCCCCC(C)(C)c1cc(O)c2c(c1)OC(C)(C)[C@@H]1CCC(=O)C[C@@H]21` [NABILONE], for which the Ki in test [1] amounted to 17.6 nM; in test [2], 5.1 nM. The EC50 in test [3] is 3.98 nM.
With `CCCCCN1N=C(C(=O)N[C@H]2C[C@H]3CC[C@]2(C)C3(C)C)CC1c1ccccc1` (stereo partly specified), the Ki in test [1] turned out to be 20.1 nM; in test [2] it was 4.7 nM. Also, in test [3], the half-maximal effective concentration (EC50) was 5.01 nM. The Kb in test [3] was 7.94 nM.
Consider `CCCCCC1=NN(C(=O)NC2C[C@H]3CCC2(C)C3(C)C)CC1c1ccccc1` (single isomer, unassigned), for which the figures for the concentration giving a half-maximal response (EC50) in test [4] and in test [3] were 3.16 nM and 3.98 nM, respectively. Moreover, the inhibitory constant (Ki) came out at 5.3 nM in test [1] and 8.3 nM in test [2]. In addition, the outcome in test [5] was Active. Also, the pA2 in test [3] (cho) was found to be 8.1.
Turning to `CCCCCC1=NN(C(=O)N[C@H]2C[C@H]3CC[C@]2(C)C3(C)C)CC1c1ccccc1` (stereo in doubt; 9), the inhibition constant (Ki) in test [1] was 7.4 nM. In addition, the Ki in test [2] stood at 28.5 nM. In test [3], the half-maximal effective concentration (EC50) was 0.631 nM and the Kb is 7.94 nM.
`CCCCC1=NN(C(=O)NC(C)(C)c2ccc(F)cc2)CC1c1ccccc1F` (stereo unspecified): the Ki in test [1] was found to be 89 nM; in test [2] it was 32 nM. The concentration giving a half-maximal response (EC50) in test [3] is 126 nM.
Regarding `CCCCCC1=NN(C(=O)NC2CCCc3ccccc32)CC1c1ccccc1` (stereo unspecified), the results for the Ki in test [1] and in test [2] were 22.5 nM and 33.1 nM, respectively.
For `CCCCCC1=NN(C(=O)c2cccc3ccccc23)CC1c1ccccc1` (stereo unspecified), the inhibition constant (Ki) in test [1] was determined as 103 nM; in test [2] it was 164 nM. Besides, the half-maximal effective concentration (EC50) in test [3] was 31.6 nM.
In the case of `CCCCC1=NN(C(=O)N[C@H]2C[C@H]3CC[C@]2(C)C3(C)C)C(C)(C)C1c1ccccc1` (stereo partly specified), the Ki in test [1] stood at 3.4 nM; in test [2], 16.1 nM.
For the molecule `CCCCCC1=NN(C(=O)NC2CCCCC2)CC1c1ccccc1` (stereo unspecified), the inhibitory constant (Ki) in test [1] came to 79 nM; in test [2], 52 nM.
On to `CCCCCN1N=C(C(=O)NC(C)(C)c2ccc(F)cc2)CC1c1ccccc1` (stereo unspecified), for which, in test [1], the Ki amounted to 121 nM. Moreover, in test [2], the Ki stood at 118 nM. In test [3], the EC50 is 3.98 nM and the Kb is 7.94 nM.
As to `CCCCCN1N=C(C(=O)NC2C3CC4CC(C3)CC2C4)CC1c1ccccc1` (stereo unspecified), the Ki in test [1] amounted to 7.1 nM; in test [2], 9.2 nM. Moreover, in test [3], the Kb is 7.94 nM.
For `CCCCCC1=NN(C(=O)NCC23CC4CC(CC(C4)C2)C3)CC1c1ccccc1` (stereo unspecified), the Ki in test [2] came to 16.1 nM.
As to `CCCCCC1=NN(C(=O)NC2CCCCCC2)CC1c1ccccc1` (stereo unspecified), the values for the Ki in test [1] and in test [2] were 19.8 nM and 15.3 nM, respectively.
For `CCCCCC1=NN(C(=O)NCc2ccccc2)CC1c1ccccc1` (stereo unspecified), the results for the inhibition constant Ki in test [1] and in test [2] were 260 nM and 51 nM, respectively. In test [3], the 50% effective concentration (EC50) was 398 nM.
With `CCCCCC1=NN(C(=O)NC2C3CC4CC(C3)CC2C4)CC1c1ccccc1` (stereo unspecified), the inhibitory constant (Ki) in test [1] came to 6.3 nM; in test [2], 6.4 nM. The EC50 in test [3] is 25.1 nM.
On to `CCCCCC1=NN(C(=O)Nc2ccccc2C(F)(F)F)CC1c1ccccc1` (stereo unspecified), for which the values for the inhibitory constant (Ki) in test [1] and in test [2] were 15 nM and 70 nM, respectively.
As to `CCCCC1=NN(C(=O)NC(C)(C)c2ccccc2)CC1c1ccccc1` (stereo unspecified), the Ki came out at 35.6 nM in test [1] and 14.2 nM in test [2]. Moreover, the concentration for a half-maximal effect (EC50) in test [3] is 3.98 nM.
Consider `CCCCC1=NN(C(=O)NC(C)(C)c2ccccc2)CC1c1ccsc1` (stereo unspecified), for which the inhibition constant (Ki) in test [1] was 62 nM; in test [2] it was 19.3 nM. Moreover, the EC50 in test [3] is 39.8 nM.
With `CCCCCC1=NN(C(=O)NC2CCCCCCC2)CC1c1ccccc1` (stereo unspecified), the inhibitory constant (Ki) in test [1] stood at 26.6 nM; in test [2], 11.9 nM.
For `CCCCCC1=NN(C(=O)Nc2cccc3ccccc23)CC1c1ccccc1` (stereo unspecified), the Ki is 36.6 nM in test [1] and 7.4 nM in test [2]. For the same molecule, the EC50 in test [3] was 1580 nM.
Consider `CCCCCC1=NN(C(=O)NC[C@@H]2CC[C@H]3C[C@@H]2C3(C)C)CC1c1ccccc1` (stereo partly specified), for which the Ki in test [1] stood at 13.3 nM; in test [2], 15.6 nM. Also, in test [3], the half-maximal effective concentration (EC50) was 2000 nM.
In the case of `CCCCC1=NN(C(=O)NC(C)(C)c2ccc(F)cc2)CC1c1cccc(F)c1` (stereo unspecified), the values for the Ki in test [1] and in test [2] were 74 nM and 44.9 nM, respectively. In test [3], the half-maximal effective concentration (EC50) is 100 nM.
In the case of `CCCCCC1=NN(C(=O)NC(C)(C)c2ccccc2)CC1c1ccccc1` (stereo unspecified), the Ki in test [1] is 17.6 nM; in test [2], 3.26 nM. The concentration giving a half-maximal response (EC50) in test [3] is 3.98 nM.
In the case of `CCCCCN1N=C(C(=O)N[C@H]2C[C@H]3CC[C@]2(C)C3(C)C)CC1c1ccccc1F` (stereo partly specified), the Ki in test [1] amounted to 9.1 nM; in test [2] it was 6.1 nM. For the same molecule, in test [3], the EC50 was 3.98 nM. Besides, the Kb in test [3] was 7.94 nM.
Consider `CCCCCC1=NN(C(=O)NCC2CCCCC2)CC1c1ccccc1` (stereo unspecified), for which the Ki stood at 53 nM in test [1] and 15.3 nM in test [2].
With `CCCCCC1=NN(C(=O)NC23CC4CC(CC(C4)C2)C3)CC1c1ccccc1` (stereo unspecified), the inhibition constant Ki in test [1] came out at 14.9 nM; in test [2], 68 nM. Besides, the EC50 in test [3] is 398 nM.

Source of the values: ChEMBL document CHEMBL1221318, “Two distinct classes of novel pyrazolinecarboxamides as potent cannabinoid CB1 receptor agonists” (Bioorg Med Chem Lett, 2010).
